According to ChEMBL document CHEMBL1811815, “Synthesis of new pyrazole derivatives and their anticancer evaluation” (2010):

How the values were obtained:
[1] = tested on: SR; assay: Growth inhibition of human SR cells after 48 hrs by sulforhodamine B assay; type: functional
Method in brief: (§1)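 NCI five-dose assay using 10-fold serial dilutions from 10^-8 to 10^-4 M, compound in DMSO. Cells exposed 48 h at 37 °C, 5% CO2, 100% humidity. Protein measured by sulforhodamine B staining at 515 nm, with time-zero, control and treated readings. GI50 is the concentration where [(Ti−Tz)/(C−Tz)]×100 = 50. It is reported as greater or less than the range bounds when not reached.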

[2] = tested on: A549; assay: Growth inhibition of human A549 cells after 48 hrs by sulforhodamine B assay; type: functional; conditions: A549, 48 h; method in brief: as §1
[3] = tested on: NCI-H322M; assay: Growth inhibition of human NCI-H322M cells after 48 hrs by sulforhodamine B assay; type: functional; method in brief: as §1
[4] = tested on: NCI-H23; assay: Growth inhibition of human NCI-H23 cells after 48 hrs by sulforhodamine B assay; type: functional; conditions: NCI-H23, 48 h; method in brief: as §1
[5] = tested on: HCT-116; assay: Growth inhibition of human HCT116 cells after 48 hrs by sulforhodamine B assay; type: functional; conditions: HCT-116, 48 h; method in brief: as §1
[6] = tested on: SF-539; assay: Growth inhibition of human SF539 cells after 48 hrs by sulforhodamine B assay; type: functional; conditions: SF-539, 48 h; method in brief: as §1
[7] = tested on: SNB-75; assay: Growth inhibition of human SNB75 cells after 48 hrs by sulforhodamine B assay; type: functional; conditions: SNB-75, 48 h; method in brief: as §1
[8] = tested on: SF-295; assay: Growth inhibition of human SF295 cells after 48 hrs by sulforhodamine B assay; type: functional; conditions: SF-295, 48 h; method in brief: as §1
[9] = tested on: LOX IMVI; assay: Growth inhibition of human LOXIMVI cells after 48 hrs by sulforhodamine B assay; type: functional; method in brief: as §1
[10] = tested on: Malme-3M; assay: Growth inhibition of human MALME-3M cells after 48 hrs by sulforhodamine B assay; type: functional; method in brief: as §1
[11] = tested on: OVCAR-4; assay: Growth inhibition of human OVCAR4 cells after 48 hrs by sulforhodamine B assay; type: functional; conditions: OVCAR-4, 48 h; method in brief: as §1
[12] = tested on: OVCAR-8; assay: Growth inhibition of human OVCAR8 cells after 48 hrs by sulforhodamine B assay; type: functional; conditions: OVCAR-8, 48 h; method in brief: as §1
[13] = tested on: NCI/ADR-RES; assay: Growth inhibition of human NCI/ADR-RES cells after 48 hrs by sulforhodamine B assay; type: functional; method in brief: as §1
[14] = tested on: OVCAR-3; assay: Growth inhibition of human OVCAR3 cells after 48 hrs by sulforhodamine B assay; type: functional; conditions: OVCAR-3, 48 h; method in brief: as §1
[15] = tested on: SK-OV-3; assay: Growth inhibition of human SKOV3 cells after 48 hrs by sulforhodamine B assay; type: functional; conditions: SK-OV-3, 48 h; method in brief: as §1
[16] = tested on: RXF 393; assay: Growth inhibition of human RXF393 cells after 48 hrs by sulforhodamine B assay; type: functional; conditions: RXF 393, 48 h; method in brief: as §1
[17] = tested on: 786-0; assay: Growth inhibition of human 786-0 cells after 48 hrs by sulforhodamine B assay; type: functional; conditions: 786-0, 48 h; method in brief: as §1
[18] = tested on: UO-31; assay: Growth inhibition of human UO31 cells after 48 hrs by sulforhodamine B assay; type: functional; conditions: UO-31, 48 h; method in brief: as §1
[19] = tested on: DU-145; assay: Growth inhibition of human DU145 cells after 48 hrs by sulforhodamine B assay; type: functional; conditions: DU-145, 48 h; method in brief: as §1
[20] = Growth inhibition of human Hs 578T cells after 48 hrs by sulforhodamine B assay; type: functional; method in brief: as §1
[21] = tested on: MDA-MB-231; assay: Growth inhibition of human MDA-MB-231 cells after 48 hrs by sulforhodamine B assay; type: functional; conditions: MDA-MB-231, 48 h; method in brief: as §1
[22] = tested on: TK-10; assay: Anticancer activity against human TK10 cells assessed as cell growth at 10^-5 M after 48 hrs by sulforhodamine B assay relative to control; conditions: TK-10, 48 h
[23] = tested on: HCT-116; assay: Anticancer activity against human HCT116 cells assessed as cell growth at 10^-5 M after 48 hrs by sulforhodamine B assay relative to control; conditions: HCT-116, 48 h
[24] = tested on: NCI-H522; assay: Anticancer activity against human NCI-H522 cells assessed as cell growth at 10^-5 M after 48 hrs by sulforhodamine B assay relative to control; conditions: NCI-H522, 48 h
[25] = tested on: ACHN; assay: Anticancer activity against human ACHN cells assessed as cell growth at 10^-5 M after 48 hrs by sulforhodamine B assay relative to control
[26] = tested on: DU-145; assay: Anticancer activity against human DU145 cells assessed as cell growth at 10^-5 M after 48 hrs by sulforhodamine B assay relative to control; conditions: DU-145, 48 h
[27] = tested on: MDA-MB-435; assay: Anticancer activity against human MDA-MB-435 cells assessed as cell growth at 10^-5 M after 48 hrs by sulforhodamine B assay relative to control; conditions: MDA-MB-435, 48 h
[28] = tested on: UACC-62; assay: Anticancer activity against human UACC62 cells assessed as cell growth at 10^-5 M after 48 hrs by sulforhodamine B assay relative to control; conditions: UACC-62, 48 h
[29] = tested on: HOP-92; assay: Anticancer activity against human HOP92 cells assessed as cell growth at 10^-5 M after 48 hrs by sulforhodamine B assay relative to control; conditions: HOP-92, 48 h
[30] = tested on: MOLT-4; assay: Anticancer activity against human MOLT4 cells assessed as cell growth at 10^-5 M after 48 hrs by sulforhodamine B assay relative to control; conditions: MOLT-4, 48 h
[31] = tested on: CAKI-1; assay: Anticancer activity against human Caki1 cells assessed as cell growth at 10^-5 M after 48 hrs by sulforhodamine B assay relative to control; conditions: CAKI-1, 48 h
[32] = read-out: pLC50 (the source's name) (converted)

O=C(NC(=S)Nc1cc(-c2ccc(Br)cc2)n[nH]1)c1ccccc1 gave a GI50 [1] of 11.7 µM, a CC50 [1, 32] of over 100 µM and a TGI ([1]; read-out: pTGI (converted)) of 40.7 µM. The GI50 [2] was 2.34 µM, the CC50 [2, 32] was 79.4 µM and the TGI ([2]; read-out: pTGI (converted)) was 14.1 µM. For the same compound, the GI50 [3] was 4.47 µM, the CC50 [3, 32] was over 100 µM and the TGI ([3]; read-out: pTGI (converted)) was 44.7 µM. For the same compound, the GI50 [4] was 9.33 µM, the CC50 ([4]; read-out: pLC50 (converted)) was over 100 µM and the TGI ([4]; read-out: pTGI (converted)) was 50.1 µM. The GI50 [5] was 1.78 µM, the CC50 [5, 32] was 24.5 µM and the TGI ([5]; read-out: pTGI (converted)) was 4.79 µM. It also gave a GI50 [6] of 3.39 µM, a CC50 [6, 32] of over 100 µM and a TGI ([6]; read-out: pTGI) of over 100 µM. The GI50 [7] was 6.17 µM, the CC50 [7, 32] was 89.1 µM and the TGI ([7]; read-out: pTGI (converted)) was 26.9 µM. For the same compound, the GI50 [8] was 9.77 µM, the CC50 [8, 32] was over 100 µM and the TGI ([8]; read-out: pTGI (converted)) was 36.3 µM. The GI50 [9] was 5.5 µM, the CC50 [9, 32] was over 100 µM and the TGI ([9]; read-out: pTGI) was over 100 µM. It also gave a GI50 [10] of 6.61 µM, a CC50 [10, 32] of over 100 µM and a TGI ([10]; read-out: pTGI (converted)) of 91.2 µM. The GI50 [11] was 4.27 µM, the CC50 [11, 32] was over 100 µM and the TGI ([11]; read-out: pTGI (converted)) was 24 µM. For the same compound, the GI50 [12] was 4.68 µM, the CC50 [12, 32] was 69.2 µM and the TGI ([12]; read-out: pTGI (converted)) was 20.9 µM. It also gave a GI50 [13] of 4.9 µM, a CC50 [13, 32] of over 100 µM and a TGI ([13]; read-out: pTGI (converted)) of 63.1 µM. It also gave a GI50 [14] of 5.01 µM, a CC50 [14, 32] of 70.8 µM and a TGI ([14]; read-out: pTGI (converted)) of 20.4 µM. The GI50 [15] was 7.24 µM, the CC50 [15, 32] was 52.5 µM and the TGI ([15]; read-out: pTGI (converted)) was 21.9 µM. It also gave a GI50 [16] of 3.16 µM, a CC50 [16, 32] of 47.9 µM and a TGI ([16]; read-out: pTGI (converted)) of 15.1 µM. For the same compound, the GI50 [17] was 3.24 µM, the CC50 [17, 32] was 47.9 µM and the TGI ([17]; read-out: pTGI (converted)) was 11.7 µM. The GI50 [18] was 4.07 µM, the CC50 [18, 32] was 85.1 µM and the TGI ([18]; read-out: pTGI (converted)) was 21.4 µM. For the same compound, the GI50 [19] was 9.33 µM, the CC50 [19, 32] was over 100 µM and the TGI ([19]; read-out: pTGI) was over 100 µM. It also gave a GI50 [20] of 2.75 µM, a CC50 [20, 32] of over 100 µM and a TGI ([20]; read-out: pTGI (converted)) of 33.9 µM. The GI50 [21] was 3.8 µM, the CC50 [21, 32] was over 100 µM and the TGI ([21]; read-out: pTGI (converted)) was 22.4 µM. For the same compound, the growth, % of control at 10 µM [22] was -19.9%, the growth, % of control at 10 µM [23] was 1% and the growth, % of control at 10 µM [24] was 8.9%.

Compound Cc1cs/c(=N\C(=O)c2cnn(C)c2)n1-c1ccc(Cl)cc1 has a growth, % of control at 10 µM [25] of -11.8% and a growth, % of control at 10 µM [26] of 0.3%.

With Cc1cs/c(=N\C(=O)c2cnn(C)c2)n1-c1ccccc1 the growth, % of control at 10 µM [25] was -15.7% and the growth, % of control at 10 µM [26] was 1.6%.

For Cc1cc(NC(=S)NC(=O)c2ccccc2)n(-c2ccccc2)n1, the growth, % of control at 10 µM [27] was 22.6%.

Cn1cc(C(=O)NC(=S)Nc2ccc(Cl)cc2)cn1 gave a growth, % of control at 10 µM [24] of 47.2%.

With Cc1ccc(NC(=S)NC(=O)c2cnn(C)c2)cc1 the growth, % of control at 10 µM [24] was 62.5%.

Compound Cn1cc(C(=O)NC(=S)Nc2ccc(Cl)cc2Cl)cn1 has a growth, % of control at 10 µM [28] of 79.7%.

With COc1ccc(NC(=S)NC(=O)c2cnn(C)c2)cc1 the growth, % of control at 10 µM [29] was 68.7%.

Work on Cc1cccc(C)c1NC(=S)NC(=O)c1cnn(C)c1 yielded a growth, % of control at 10 µM [30] of 40.5%.

For Cn1cc(C(=O)NC(=S)Nc2c(Cl)cccc2Cl)cn1, the growth, % of control at 10 µM [31] was 69.7%.
